Source: ChEMBL document CHEMBL1138064, “Discovery of N-[(3R)-1-azabicyclo[2.2.2]oct-3-yl]furo[2,3-c]pyridine-5-carboxamide, an agonist of the alpha7 nicotinic acetylcholine receptor, for the potential treatment of cognitive deficits in schizophrenia: synthesis and structure--activity relationship” (J Med Chem, 2006)
The source made the active and inactive calls. No cut-off for these calls is given here.

Tests used:
[1] = Volume of distribution in rat at 5 mg/kg; format: ADME, organism-based; parameters: dose 5 mg/kg; settings: in vivo, read-out: Vdss
[2] = biological target: Neuronal acetylcholine receptor subunit alpha-7 (Rattus norvegicus) (UniProt Q05941); test: Activity at alpha-7 nAChR in Sprague-Dawley rat hippocampal neurons assessed as induction of MLA-inhibited desensitizing inward current at 3 uM relative to (-)-nicotine; format: functional, tissue-based; parameters: scale not given: the % may be the effect or the level left; settings: Hippocampus
How it was run: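 Rat hippocampal neurons were recorded by whole-cell patch clamp with rapid agonist application. Desensitizing inward currents were measured, and α7 mediation was tested with MLA (10 nM), n = 3.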

Rattus norvegicus = test: Reversal of amphetamine-induced gating deficit in Sprague-Dawley at 1 mg/kg, iv; format: functional, organism-based; parameters: dose 1 mg/kg
How it was run: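 Anesthetised rats; d-amphetamine 1 mg/kg iv given to disrupt auditory gating recorded in the hippocampal CA3 region (conditioning vs test responses, analogous to human P50). Agonist given iv afterwards; read-out is % gating versus amphetamine-alone. The 10 mg/kg dose was run as a separate experiment. Brain drug levels were measured after the iv doses.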

[3] = biological target: Type-1 angiotensin II receptor (Homo sapiens) (UniProt P30556); test: Inhibition of AT1 receptor at 1 uM
[4] = biological target: Atrial natriuretic peptide receptor (Homo sapiens) (UniProt P20594+P16066+P17342); test: Inhibition of ANP receptor at 1 uM; format: protein assay
Sequence of Atrial natriuretic peptide receptor (Homo sapiens) (P16066 whole entry, looked up): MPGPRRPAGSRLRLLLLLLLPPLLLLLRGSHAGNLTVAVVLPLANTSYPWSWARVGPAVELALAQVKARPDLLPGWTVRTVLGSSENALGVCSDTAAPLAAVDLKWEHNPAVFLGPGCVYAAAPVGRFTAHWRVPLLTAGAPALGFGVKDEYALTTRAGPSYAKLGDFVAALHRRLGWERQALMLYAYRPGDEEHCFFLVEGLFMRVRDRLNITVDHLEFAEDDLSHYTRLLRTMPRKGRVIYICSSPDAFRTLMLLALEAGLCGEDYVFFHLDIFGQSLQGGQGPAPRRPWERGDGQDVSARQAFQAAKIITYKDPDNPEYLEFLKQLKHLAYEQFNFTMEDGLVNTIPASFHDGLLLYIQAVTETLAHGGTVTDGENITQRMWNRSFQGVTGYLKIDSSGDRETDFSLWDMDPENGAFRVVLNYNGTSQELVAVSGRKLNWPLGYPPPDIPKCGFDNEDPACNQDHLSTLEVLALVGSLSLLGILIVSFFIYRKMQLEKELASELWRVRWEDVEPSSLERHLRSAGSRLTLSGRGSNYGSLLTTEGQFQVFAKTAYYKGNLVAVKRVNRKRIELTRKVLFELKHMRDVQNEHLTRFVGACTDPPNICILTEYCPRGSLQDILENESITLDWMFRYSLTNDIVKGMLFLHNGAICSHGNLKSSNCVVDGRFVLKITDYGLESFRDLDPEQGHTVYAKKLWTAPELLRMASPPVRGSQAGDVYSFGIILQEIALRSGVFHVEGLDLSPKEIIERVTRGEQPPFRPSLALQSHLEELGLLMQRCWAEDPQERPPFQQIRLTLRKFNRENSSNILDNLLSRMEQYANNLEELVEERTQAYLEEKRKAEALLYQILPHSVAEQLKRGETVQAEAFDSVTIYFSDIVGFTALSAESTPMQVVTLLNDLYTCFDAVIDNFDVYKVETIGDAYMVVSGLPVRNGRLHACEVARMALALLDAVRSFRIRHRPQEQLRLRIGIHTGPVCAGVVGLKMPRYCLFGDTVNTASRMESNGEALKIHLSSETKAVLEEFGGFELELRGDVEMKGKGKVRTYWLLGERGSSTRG
Sequence of Atrial natriuretic peptide receptor (Homo sapiens) (P17342 whole entry, looked up): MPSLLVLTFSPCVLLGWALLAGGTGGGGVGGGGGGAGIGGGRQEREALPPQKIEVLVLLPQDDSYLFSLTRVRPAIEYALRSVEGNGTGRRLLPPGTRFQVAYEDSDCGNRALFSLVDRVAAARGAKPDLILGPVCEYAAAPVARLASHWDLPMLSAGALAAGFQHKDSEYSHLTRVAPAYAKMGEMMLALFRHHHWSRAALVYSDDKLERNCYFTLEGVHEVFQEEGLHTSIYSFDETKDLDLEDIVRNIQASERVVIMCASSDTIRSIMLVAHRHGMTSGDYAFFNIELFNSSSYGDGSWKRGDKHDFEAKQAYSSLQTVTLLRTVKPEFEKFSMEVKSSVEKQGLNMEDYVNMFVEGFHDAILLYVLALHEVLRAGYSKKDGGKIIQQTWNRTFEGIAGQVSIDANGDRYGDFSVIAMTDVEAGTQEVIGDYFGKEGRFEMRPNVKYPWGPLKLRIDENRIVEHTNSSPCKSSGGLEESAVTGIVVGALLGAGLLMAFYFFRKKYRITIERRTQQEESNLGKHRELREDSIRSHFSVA
Sequence of Atrial natriuretic peptide receptor (Homo sapiens) (P20594 whole entry, looked up): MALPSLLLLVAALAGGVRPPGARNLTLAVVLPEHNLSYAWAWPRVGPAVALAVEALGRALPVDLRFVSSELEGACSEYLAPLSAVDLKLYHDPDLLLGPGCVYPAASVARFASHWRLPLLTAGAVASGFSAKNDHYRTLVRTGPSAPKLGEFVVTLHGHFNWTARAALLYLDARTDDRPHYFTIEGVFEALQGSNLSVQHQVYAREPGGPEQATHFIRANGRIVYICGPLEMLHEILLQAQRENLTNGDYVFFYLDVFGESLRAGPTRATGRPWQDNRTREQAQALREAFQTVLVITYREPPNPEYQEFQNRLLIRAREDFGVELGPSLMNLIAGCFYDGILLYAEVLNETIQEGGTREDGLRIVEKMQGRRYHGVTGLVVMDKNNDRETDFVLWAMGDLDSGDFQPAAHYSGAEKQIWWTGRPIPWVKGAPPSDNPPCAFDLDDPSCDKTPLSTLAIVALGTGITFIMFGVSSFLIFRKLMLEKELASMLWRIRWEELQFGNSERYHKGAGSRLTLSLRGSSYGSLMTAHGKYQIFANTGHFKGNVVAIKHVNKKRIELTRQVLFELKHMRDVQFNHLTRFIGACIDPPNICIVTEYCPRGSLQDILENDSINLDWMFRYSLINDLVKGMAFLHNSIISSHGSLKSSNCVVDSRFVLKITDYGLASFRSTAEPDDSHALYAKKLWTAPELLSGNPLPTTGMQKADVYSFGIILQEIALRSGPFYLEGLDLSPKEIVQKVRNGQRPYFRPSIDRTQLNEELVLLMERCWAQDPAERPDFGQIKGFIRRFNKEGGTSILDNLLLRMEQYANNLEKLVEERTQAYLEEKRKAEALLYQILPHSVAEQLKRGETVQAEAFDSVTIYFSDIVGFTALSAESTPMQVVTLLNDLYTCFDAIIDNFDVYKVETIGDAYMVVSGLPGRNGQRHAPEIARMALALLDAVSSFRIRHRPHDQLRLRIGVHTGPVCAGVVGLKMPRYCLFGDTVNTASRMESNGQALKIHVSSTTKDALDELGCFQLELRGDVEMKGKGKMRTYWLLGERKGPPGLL

[5] = biological target: GABA-A receptor; anion channel (Homo sapiens) (UniProt P14867+P47870+P18507+P28472+P48169+Q99928+Q9UN88+P34903+O00591+O14764+Q8N1C3+P18505+P78334+P47869+P31644+Q16445); test: Inhibition of central BZD receptor at 1 uM; format: protein-complex assay
[6] = biological target: Calcitonin gene-related peptide type 1 receptor (Homo sapiens) (UniProt Q16602); test: Inhibition of CGRP receptor at 1 uM
[7] = biological target: Cholecystokinin receptor type A (Homo sapiens) (UniProt P32238); test: Inhibition of CCK1 receptor at 1 uM
[8] = biological target: Gastrin/cholecystokinin type B receptor (Homo sapiens) (UniProt P32239); test: Inhibition of CCK2 receptor at 1 uM
Sequence of Gastrin/cholecystokinin type B receptor (Homo sapiens) (P32239 whole entry): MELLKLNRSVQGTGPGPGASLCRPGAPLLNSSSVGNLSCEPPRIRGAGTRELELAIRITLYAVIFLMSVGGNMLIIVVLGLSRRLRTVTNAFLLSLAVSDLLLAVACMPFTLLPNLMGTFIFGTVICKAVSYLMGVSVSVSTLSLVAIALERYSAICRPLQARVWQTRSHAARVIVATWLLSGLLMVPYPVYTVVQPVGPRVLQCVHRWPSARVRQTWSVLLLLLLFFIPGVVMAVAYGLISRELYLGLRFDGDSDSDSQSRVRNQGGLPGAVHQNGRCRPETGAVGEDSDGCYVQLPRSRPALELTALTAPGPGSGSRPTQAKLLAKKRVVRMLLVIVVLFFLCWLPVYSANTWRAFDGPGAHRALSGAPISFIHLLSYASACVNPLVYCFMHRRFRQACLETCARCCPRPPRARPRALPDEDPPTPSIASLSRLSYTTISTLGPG

[9] = biological target: D(1B) dopamine receptor (Homo sapiens) (UniProt P21918); test: Inhibition of D5 receptor at 1 uM
[10] = Half life in Sprague-Dawley rat liver microsome; format: ADME; settings: liver microsomes
[11] = biological target: Serotonin 3 (5-HT3) receptor (Homo sapiens) (UniProt P46098+A5X5Y0+O95264+Q70Z44+Q8WXA8); test: Inhibition of 5HT3 receptor at 1 uM; format: protein-complex assay
[12] = biological target: 5-hydroxytryptamine receptor 5A (Homo sapiens) (UniProt P47898); test: Inhibition of 5HT5A receptor at 1 uM
[13] = biological target: Somatostatin receptor (Homo sapiens) (UniProt P35346+P30874+P31391+P30872+P32745); test: Inhibition of sst receptor at 1 uM; format: protein assay
Homo sapiens [14] = organism: Homo sapiens; test: Inhibition of potassium channel V type at 1 uM
[15] = biological target: Prostaglandin G/H synthase 2 (Homo sapiens) (UniProt P35354); test: Inhibition of COX2 at 1 uM
[16] = biological target: Nitric oxide synthase, inducible (Homo sapiens) (UniProt P35228); test: Inhibition of Nitric oxide synthase, inducible at 1 uM
[17] = biological target: Phosphodiesterase 1 (Homo sapiens) (UniProt P54750+Q01064+Q14123); test: Inhibition of PDE1 at 1 uM; format: protein assay
[18] = biological target: Angiotensin-converting enzyme (Homo sapiens) (UniProt P12821); test: Inhibition of ACE at 1 uM
Sequence of Angiotensin-converting enzyme (Homo sapiens) (P12821 whole entry): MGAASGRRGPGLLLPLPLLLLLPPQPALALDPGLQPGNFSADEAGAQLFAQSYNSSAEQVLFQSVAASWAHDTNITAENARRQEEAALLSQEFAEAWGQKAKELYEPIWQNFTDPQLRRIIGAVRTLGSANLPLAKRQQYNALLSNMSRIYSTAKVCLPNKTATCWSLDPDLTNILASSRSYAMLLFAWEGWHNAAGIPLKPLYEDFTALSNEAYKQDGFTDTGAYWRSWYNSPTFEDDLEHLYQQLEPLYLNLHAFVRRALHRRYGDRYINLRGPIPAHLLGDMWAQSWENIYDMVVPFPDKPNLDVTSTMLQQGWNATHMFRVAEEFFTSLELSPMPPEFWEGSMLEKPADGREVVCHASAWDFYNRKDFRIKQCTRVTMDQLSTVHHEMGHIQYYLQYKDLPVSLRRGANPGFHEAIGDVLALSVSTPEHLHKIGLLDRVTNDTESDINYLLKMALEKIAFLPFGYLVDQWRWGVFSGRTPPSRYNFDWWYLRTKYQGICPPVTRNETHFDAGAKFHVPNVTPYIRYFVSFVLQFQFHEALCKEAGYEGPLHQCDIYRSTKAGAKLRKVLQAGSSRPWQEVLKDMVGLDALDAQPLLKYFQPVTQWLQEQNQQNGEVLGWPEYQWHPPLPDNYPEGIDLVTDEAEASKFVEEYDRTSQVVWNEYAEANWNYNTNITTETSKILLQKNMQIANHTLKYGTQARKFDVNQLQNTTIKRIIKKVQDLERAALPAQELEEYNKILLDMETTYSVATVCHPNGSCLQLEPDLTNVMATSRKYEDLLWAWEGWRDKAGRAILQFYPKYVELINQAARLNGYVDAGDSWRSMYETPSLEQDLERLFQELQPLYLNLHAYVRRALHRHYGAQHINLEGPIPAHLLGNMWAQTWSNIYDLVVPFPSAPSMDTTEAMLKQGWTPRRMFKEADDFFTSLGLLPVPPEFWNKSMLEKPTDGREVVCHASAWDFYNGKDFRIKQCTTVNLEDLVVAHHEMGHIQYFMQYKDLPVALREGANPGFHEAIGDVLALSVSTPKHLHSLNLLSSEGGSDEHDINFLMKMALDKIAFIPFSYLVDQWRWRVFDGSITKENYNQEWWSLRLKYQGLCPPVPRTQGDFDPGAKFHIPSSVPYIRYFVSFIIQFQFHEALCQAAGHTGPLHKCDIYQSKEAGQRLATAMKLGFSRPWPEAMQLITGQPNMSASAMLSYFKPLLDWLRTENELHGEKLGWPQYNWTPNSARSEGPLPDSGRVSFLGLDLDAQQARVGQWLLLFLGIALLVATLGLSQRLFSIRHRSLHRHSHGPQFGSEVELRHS

[19] = biological target: Endothelin-converting enzyme 1 (Homo sapiens) (UniProt P42892); test: Inhibition of ECE at 1 uM
Homo sapiens [20] = organism: Homo sapiens; test: Inhibition of elastase at 1 uM
[21] = biological target: Soluble guanylate cyclase (Homo sapiens) (UniProt Q02153+O75343+P33402+Q02108); test: Inhibition of stimulated guanylate cyclase at 1 uM; format: protein-complex assay
MAO-B = MAO-B (Homo sapiens, UniProt P27338); test: Inhibition of MAO-B at 1 uM
Sequence of MAO-B (P27338 whole entry): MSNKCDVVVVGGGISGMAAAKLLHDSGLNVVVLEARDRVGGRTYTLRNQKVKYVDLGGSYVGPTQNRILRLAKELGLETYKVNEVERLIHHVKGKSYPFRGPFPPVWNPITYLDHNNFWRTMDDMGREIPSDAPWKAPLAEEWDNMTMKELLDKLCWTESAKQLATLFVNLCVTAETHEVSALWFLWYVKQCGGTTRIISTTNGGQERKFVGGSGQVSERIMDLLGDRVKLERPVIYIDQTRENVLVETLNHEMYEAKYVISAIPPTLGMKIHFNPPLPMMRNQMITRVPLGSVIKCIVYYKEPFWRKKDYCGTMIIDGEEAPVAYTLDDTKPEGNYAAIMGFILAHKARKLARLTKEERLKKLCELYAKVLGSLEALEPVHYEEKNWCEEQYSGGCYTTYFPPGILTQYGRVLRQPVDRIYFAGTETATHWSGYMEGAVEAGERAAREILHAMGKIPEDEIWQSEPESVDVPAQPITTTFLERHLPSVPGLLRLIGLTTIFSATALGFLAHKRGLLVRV

[22] = biological target: Sodium/potassium-transporting ATPase (Homo sapiens) (UniProt P05023+P14415+P05026+P50993+P54709+P13637+Q13733+P54710); test: Inhibition of Sodium/potassium-transporting ATPase at 1 uM; format: protein-complex assay
[23] = Activity at alpha7-5HT3 chimera expressed in SHEP1 cells by FLIPR assay; format: functional, cell-based; settings: Homo sapiens, SH-EP1
How it was run: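 Cell-based FLIPR functional assay in SH-EP1 cells expressing the α7-5HT3 chimera. Values are the average of at least five experiments for most compounds.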

[24] = biological target: Neuronal acetylcholine receptor; alpha4/beta2 (Rattus norvegicus) (UniProt P09483+P12390); test: Inhibition of [3H]cytisine binding to alpha4beta2 nAChR in rat brain homogenate at 1 uM; format: tissue-based
How it was run: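 Radioligand displacement in rat brain homogenate with [³H]cytisine as the α4β2 ligand; test compound at 1 µM; value reported as % block of binding.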

hERG = hERG (Homo sapiens, UniProt Q12809); test: Inhibition of hERG expressed in HEK293 cells at 20 uM by patch clamp assay; format: toxicity, cell-based; settings: HEK293 cells that express hERG
How it was run: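 hERG current (IKr) in HEK cells recorded by patch clamp; compound applied at 2 and 20 µM; % block of current reported at each concentration.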

[25] = Half life in human liver microsome; format: ADME; settings: liver microsomes
[26] = Metabolic stability in Sprague-Dawley rat liver microsomes after 1 hr; format: ADME, Microsome; settings: read-out: Stability
How it was run: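 Rat liver microsomes incubated with compound, in vitro metabolism; read-out is percent of parent remaining at 1 h.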

Homo sapiens [27] = organism: Homo sapiens; test: Inhibition of GABA receptor at 1 uM
[28] = biological target: Glutamate [NMDA] receptor (Homo sapiens) (UniProt Q05586+Q12879+Q13224+O15399+O60391+Q14957+Q8TCU5); test: Inhibition of NMDA receptor at 1 uM; format: protein-complex assay
[29] = biological target: Histamine H1 receptor (Homo sapiens) (UniProt P35367); test: Inhibition of central histamine H1 receptor at 1 uM
[30] = biological target: Histamine H2 receptor (Homo sapiens) (UniProt P25021); test: Inhibition of histamine H2 receptor at 1 uM
[31] = biological target: Muscarinic acetylcholine receptor M2 (Homo sapiens) (UniProt P08172); test: Inhibition of M2 receptor at 1 uM
[32] = biological target: Substance-P receptor (Homo sapiens) (UniProt P25103); test: Inhibition of NK1 receptor at 1 uM
[33] = biological target: Nociceptin receptor (Homo sapiens) (UniProt P41146); test: Inhibition of ORL1 receptor at 1 uM
[34] = biological target: Vasoactive intestinal polypeptide receptor 2 (Homo sapiens) (UniProt P41587); test: Inhibition of PACAP receptor at 1 uM
[35] = biological target: 5-hydroxytryptamine receptor 1A (Homo sapiens) (UniProt P08908); test: Inhibition of 5HT1A receptor at 1 uM
[36] = biological target: 5-hydroxytryptamine receptor 1B (Homo sapiens) (UniProt P28222); test: Inhibition of 5HT1B receptor at 1 uM

## O=C(N[C@H]1CN2CCC1CC2)c1cc2ccoc2cn1 [PHA-543613]
[1]
  Vd: 1.8 L/kg
[2]
  Activity: 103%
Rattus norvegicus
  Activity: Active
[3]
  inhibition: 16%
[4]
  inhibition: < 10%
[5]
  inhibition: < 10%
[6]
  inhibition: < 10%
[7]
  inhibition: < 10%
[8]
  inhibition: < 10%
[9]
  inhibition: < 10%
[10]
  half-life: 40 min
[11]
  inhibition: 67%
[12]
  inhibition: < 10%
[13]
  inhibition: < 10%
Homo sapiens [14]
  inhibition: < 10%
[15]
  inhibition: 14%
[16]
  inhibition: < 10%
[17]
  inhibition: < 10%
[18]
  inhibition: < 10%
[19]
  inhibition: < 10%
Homo sapiens [20]
  inhibition: 22%
[21]
  inhibition: < 10%
MAO-B
  inhibition at 1 µM: < 10%
[22]
  inhibition: < 10%
[23]
  EC50: 65 nM
[24]
  inhibition: 13%
hERG
  inhibition at 20 µM: 29%
[25]
  half-life: > 120 min
[26]
  remaining at 1 h: 55%
Homo sapiens [27]
  inhibition: < 10%
[28]
  inhibition: 11%
[29]
  inhibition: < 10%
[30]
  inhibition: < 10%
[31]
  inhibition: 23%
[32]
  inhibition: 26%
[33]
  inhibition: < 10%
[34]
  inhibition: < 10%
[35]
  inhibition: < 10%
[36]
  inhibition: < 10%
